Series [1] relates to PC-12. Nature of the series: Neuroprotective activity in rat PC12 cells assessed as inhibition of amyloid-beta (1 to 42)-induced cell death after 24 hrs by MTT assay. It is filed as functional, cell-based. The conditions noted are these: for IC50: PC-12, 24 h. The procedure, abridged:
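NGF-differentiated PC-12 cells (100 ng/mL, 48 h) were given 10 μM Aβ42 plus peptide at 1:1, 1:2, 1:5 and 1:10 ratios for 24 h, and read by MTT. Viability was scaled to 1 μM staurosporine full kill (100% loss), with NaOH-matched vehicle and medium as negative controls. IC50 from dose–response, ≥3 independent experiments × 6 replicates, mean ± SEM.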

In series [2] the test system is PC-12. Nature of the series: Neuroprotective activity in rat PC12 cells assessed as inhibition of amyloid-beta (1 to 42)-induced cell death after 24 hrs by LDH release assay. The series is classed as functional, cell-based. The conditions noted are these: PC-12, 24 h. The procedure, abridged:
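PC-12 cells were differentiated with NGF (100 ng/mL, 48 h), then exposed to Aβ42 alone or Aβ42:peptide mixtures at 1:1, 1:2, 1:5 and 1:10 ratios. Cell death was measured by LDH release (membrane integrity kit). IC50 was taken from the dose–response, ≥3 independent experiments with 6 replicates each, mean ± SEM.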

Series [3] has as its system PC-12. Nature of the series: Neuroprotective activity in rat PC12 cells assessed as inhibition of staurosporine-induced cell death after 24 hrs by MTT assay. It is filed as functional, cell-based. The procedure, abridged:
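Differentiated PC-12 cells (NGF 100 ng/mL, 48 h) exposed to 0.2 μM staurosporine, with or without varying tetrapeptide concentrations, for 24 h. Viability was read by MTT. Mean ± SEM, ≥3 independent experiments with 5 replicates per point.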

Series [4] has as its system PC-12. Nature of the series: Neuroprotective activity in rat PC12 cells assessed as inhibition of alpha-synuclein-induced cell death after 24 hrs by MTT assay. The series is classed as functional, cell-based. The procedure, abridged: (§1)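 NGF-differentiated PC-12 cells (100 ng/mL, 48 h) treated 24 h with α-synuclein (15 μM) or alamethicin (4 μM), alone or with a range of tetrapeptide concentrations. MTT read-out. Mean ± SEM of ≥3 independent experiments, 5 replicates per point.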

Series [5] relates to PC-12. In words: Neuroprotective activity in rat PC12 cells assessed as inhibition of alamethicin-induced cell death after 24 hrs by MTT assay. It is filed as functional, cell-based. An outline of the steps:
as §1

Series [6] is described as follows: Binding affinity to amyloid beta (1 to 42) Try residue at position 1 assessed as change in fluorescence intensity. An outline of the steps: (§2)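 HFIP-pretreated Aβ42 or its Y-substituted analogue (5 μM nominal) was mixed with tetrapeptide (50 μM nominal), taken up in 60 mM NaOH (10% of volume), then diluted with 10 mM sodium phosphate pH 7.4 and spun briefly. Exact concentrations were set afterwards by AAA. Read-out: excitation 280 nm, emission 290–400 nm at 22°C, ≥10 immediate scans. Buffer-subtracted area per micromole was normalized to the analogue alone. Four independent experiments.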

A short description of series [7]: Binding affinity to amyloid beta (1 to 42) Try residue at position 20 assessed as change in fluorescence intensity. An outline of the steps: (§3)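 Aβ42 or Y-substituted analogue (5 μM final) mixed with tetrapeptide (50 μM final), HFIP-pretreated, dissolved in 60 mM NaOH (10% of volume) then diluted in 10 mM sodium phosphate pH 7.4. Spun 5,000 g 1 min, concentration confirmed post facto by AAA. Excitation 280 nm, emission 290–400 nm, 22°C, ≥10 scans of ~1 min right after preparation. Buffer subtracted, area under curve normalized to peptide alone. Four independent experiments, mean ± SEM.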

Series [8] in a line: Binding affinity to amyloid beta (1 to 42) Try residue at position 30 assessed as change in fluorescence intensity. An outline of the steps: as §3
Series [9] can be described thus: Binding affinity to amyloid beta (1 to 42) Try residue at position 1 assessed as change in fluorescence intensity using C-terminus acetylated compound. The procedure, abridged: as §2
A short description of series [10]: Binding affinity to amyloid beta (1 to 42) Try residue at position 1 assessed as change in fluorescence intensity using N-terminus amidated compound. An outline of the steps: as §2
A short description of series [11]: Binding affinity to amyloid beta (1 to 42) Try residue at position 42 assessed as change in fluorescence intensity. The procedure, abridged:
as §3

Series [12] is described as follows: Binding affinity to amyloid beta (1 to 42) Try residue at position 30 assessed as change in fluorescence intensity using N-terminus amidated compound. An outline of the steps: as §2
A short description of series [13]: Binding affinity to wild type amyloid beta (1 to 42) assessed as change in fluorescence intensity. The procedure, abridged:
as §3

Series [14] in a line: Binding affinity to amyloid beta (1 to 42) assessed as change in fluorescence intensity using C-terminus acetylated compound. An outline of the steps:
as §2

Series [15] concerns PC-12. Nature of the series: Neuroprotective activity in rat PC12 cells assessed as inhibition of staurosporine-induced cell death after 24 hrs by MTT assay.
Series [16] is described as follows: Cytotoxicity against rat PC12 cells assessed as cell viability at 1 uM after 24 hrs by MTT assay. The series is classed as cell-based, PC-12. The conditions noted are these: read-out: Activity.

Structures are written as SMILES. The source made the active and inactive calls. The calls are words filed in the database; no cut-off is given here. Residues, ends and D or L forms follow the SMILES beside them.

On to `CC[C@H](C)[C@H](NC(=O)[C@@H](NC(=O)[C@@H](N)C(C)C)C(C)C)C(=O)N[C@@H](C)C(N)=O` (H-VVIA-NH2), for which, in the series on PC-12 [1], the Activity result was “Dose-dependent effect” and the IC50 is 28 µM. In addition, the IC50 in the series on PC-12 [2] came to 30 µM.

`CC[C@H](C)[C@H](NC(=O)[C@H](C)N)C(=O)N[C@H](C(=O)N[C@H](C(=O)O)C(C)C)C(C)C` (H-AIVV-OH): the Activity entry in the series with PC-12 [1] is “Dose-dependent effect”.

Take `CC[C@H](C)[C@H](NC(=O)[C@H](C)NC(=O)[C@@H](N)C(C)C)C(=O)N[C@@H](C)C(=O)O` (H-VAIA-OH): the Activity result in the series on PC-12 [1] was “Dose-dependent effect”. Moreover, the IC50 was found to be 15 µM in the series with PC-12 [1] and 14 µM in the series on PC-12 [2].

As to `CC[C@H](C)[C@H](NC(=O)[C@@H](NC(=O)[C@@H](N)C(C)C)C(C)C)C(=O)N[C@@H](C)C(=O)O`, in the series with PC-12 [1], the Activity result was “Dose-dependent effect”. In the series with PC-12 [1], the IC50 came to 21 µM. Moreover, the outcome (in the series with PC-12 [3]; with PC-12 [4]; in the series on PC-12 [5]; in series [7]; in series [8]; in series [11]) was inactive. For the same molecule, the result (in [13]; in the series on PC-12 [15]) was inactive. Moreover, the Flu intensity was 117% in [6]; 48% in series [9]; 62% in series [10]; 24% in [12]; 19% in series [14].

As to `CC[C@H](C)[C@H](NC(=O)[C@H](C)N)C(=O)N[C@H](C(=O)N[C@H](C(N)=O)C(C)C)C(C)C` (H-AIVV-NH2), the Activity entry with PC-12 [1] is “Dose-dependent effect”.

In the case of `CN[C@@H]1C[C@H]2O[C@@](C)([C@@H]1OC)n1c3ccccc3c3c4c(c5c6ccccc6n2c5c31)C(=O)NC4` [STAUROSPORINE], the viability at 24 h, 1 µM in series [16] stood at 100%.

Take `CC[C@H](C)[C@H](NC(=O)[C@@H](NC(=O)[C@H](C)N)C(C)C)C(=O)N[C@@H](C)C(=O)O` (H-AVIA-OH): in the series on PC-12 [1], the Activity result was “Dose-dependent effect”. The IC50 with PC-12 [1] was 53 µM; in the series with PC-12 [2], 22 µM.

Values taken from ChEMBL document CHEMBL1926517, “C-terminal tetrapeptides inhibit Aβ42-induced neurotoxicity primarily through specific interaction at the N-terminus of Aβ42” (J Med Chem, 2011).
